Reference: ChEMBL document CHEMBL1139875, “Discovery of 4-aminobutyric acid derivatives possessing anticonvulsant and antinociceptive activities: a hybrid pharmacophore approach” (2007)
Calls of active or inactive are those of the source. The rule behind the calls is not given here.

Experiments:
Mus musculus [1] = assay: Anticonvulsant activity in Swiss Albino mouse at 300 mg/kg, ip after 4 hrs by MES test; format: functional, organism-based; parameters: dose 300 mg/kg
How it was run: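 Mice (Swiss, 20-25 g) given i.p. doses of 30, 100 and 300 mg/kg under ADD program protocols, three per group, examined at 0.5 and 4 h in MES, scPTZ, scSTY or scPIC seizure tests. Value is the minimum dose protecting half or more of the mice.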

Mus musculus [2] = assay: Analgesic activity in Swiss Albino mouse assessed as inhibition of acetic acid-induced writhing responses at 100 mg/kg, ip; format: functional; conditions: route intraperitoneal
How it was run: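 Mice in groups of six dosed i.p. at 100 mg/kg, controls receiving 30% v/v PEG 400 in water. Writhing induced by i.p. 0.1 mL of 3% v/v acetic acid 1 h after drug. Writhes (abdominal stretch with at least one hind limb extended) counted over 30 min; % inhibition calculated. Mean ± SEM, Student's t test.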

Rattus norvegicus [3] = assay: Effect on spontaneous pain in Sprague-Dawley rat CCI model assessed as duration of paw withdrawal at 100 mg/kg, ip after 0.5 hr; format: functional; conditions: route intraperitoneal
How it was run: (§1)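 CCI rats (n = 4) dosed 100 mg/kg i.p. (vehicle 30% v/v PEG 400 in water). After 10 min acclimatization in a cage 5 cm above ground, cumulative time the ipsilateral paw was held off the floor over 5 min recorded, excluding locomotion lifts. Mean ± SEM; ANOVA/Bonferroni versus predrug.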

Rattus norvegicus [4] = assay: Effect on spontaneous pain in Sprague-Dawley rat CCI model assessed as duration of paw withdrawal at 100 mg/kg, ip after 1 hr; format: functional; conditions: route intraperitoneal; how it was run: as §1
Rattus norvegicus [5] = assay: Effect on spontaneous pain in Sprague-Dawley rat CCI model assessed as duration of paw withdrawal at 100 mg/kg, ip after 1.5 hrs; format: functional; conditions: route intraperitoneal
How it was run: (§2)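 Unilateral CCI of sciatic nerve (Bennett and Xie) in Sprague-Dawley rats under i.p. pentobarbital sodium (65 mg/kg). Spontaneous pain is scored over 5 min after 10 min acclimatization, as cumulative time the ipsilateral paw is held off the floor. Paw lifts from locomotion or repositioning are excluded. Drug is given at 100 mg/kg i.p. with 30% v/v PEG 400 vehicle. Mean ± SEM, n = 4, compared with predrug by ANOVA/Bonferroni.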

Rattus norvegicus [6] = assay: Effect on spontaneous pain in Sprague-Dawley rat CCI model assessed as duration of paw withdrawal at 100 mg/kg, ip after 2 hrs; format: functional; conditions: route intraperitoneal; how it was run: as §2
Rattus norvegicus [7] = assay: Effect on spontaneous pain in Sprague-Dawley rat CCI model assessed as duration of paw withdrawal at 100 mg/kg, ip after 2.5 hrs; format: functional; conditions: route intraperitoneal; how it was run: as §2
Rattus norvegicus [8] = assay: Antihyperalgesic effects in Sprague-Dawley rat CCI model assessed as duration of paw withdrawal at 100 mg/kg, ip after 0.5 hr; format: functional; conditions: route intraperitoneal
Rattus norvegicus [9] = assay: Antihyperalgesic effects in Sprague-Dawley rat CCI model assessed as duration of paw withdrawal at 100 mg/kg, ip after 1 hr; format: functional; conditions: route intraperitoneal
Rattus norvegicus [10] = assay: Antihyperalgesic effects in Sprague-Dawley rat CCI model assessed as duration of paw withdrawal at 100 mg/kg, ip after 1.5 hrs; format: functional; conditions: route intraperitoneal
Rattus norvegicus [11] = assay: Antihyperalgesic effects in Sprague-Dawley rat CCI model assessed as duration of paw withdrawal at 100 mg/kg, ip after 2 hrs; format: functional; conditions: route intraperitoneal
Rattus norvegicus [12] = assay: Antihyperalgesic effects in Sprague-Dawley rat CCI model assessed as duration of paw withdrawal at 100 mg/kg, ip after 2.5 hrs; format: functional; conditions: route intraperitoneal
Rattus norvegicus [13] = assay: Effect on spontaneous pain in Sprague-Dawley rat SNL model assessed as duration of paw withdrawal at 100 mg/kg, ip after 1 hr; format: functional; conditions: route intraperitoneal
How it was run: (§3)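 Rats underwent left L5 spinal nerve ligation (Kim and Chung) under i.p. pentobarbital (65 mg/kg). Spontaneous pain is recorded for 5 min after 10 min acclimatization, as cumulative duration the ipsilateral paw is lifted, excluding locomotor lifts. Dosing is 100 mg/kg i.p. in 30% v/v PEG 400/water, with testing at 0.5–2.5 h. Four rats, mean ± SEM versus predrug, one-way ANOVA with Bonferroni.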

Rattus norvegicus [14] = assay: Effect on spontaneous pain in Sprague-Dawley rat SNL model assessed as duration of paw withdrawal at 100 mg/kg, ip after 1.5 hrs; format: functional; conditions: route intraperitoneal; how it was run: as §3
Rattus norvegicus [15] = assay: Antihyperalgesic effects in Sprague-Dawley rat SNL model assessed as duration of paw withdrawal at 100 mg/kg, ip after 0.5 hr, ip; format: functional; conditions: route intraperitoneal
How it was run: (§4)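 L5 SNL rats (n = 4), dosed 100 mg/kg i.p. (vehicle 30% v/v PEG 400 in water). Pin-prick to midplantar ipsilateral left hindpaw; withdrawal duration, mean of three responses; ≥2 s defined abnormal. Mean ± SEM; one-way ANOVA with Bonferroni versus predrug.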

Rattus norvegicus [16] = assay: Antihyperalgesic effects in Sprague-Dawley rat SNL model assessed as duration of paw withdrawal at 100 mg/kg, ip after 1 hr, ip; format: functional; conditions: route intraperitoneal; how it was run: as §4
Rattus norvegicus [17] = assay: Antihyperalgesic effects in Sprague-Dawley rat SNL model assessed as duration of paw withdrawal at 100 mg/kg, ip after 1.5 hrs, ip; format: functional; conditions: route intraperitoneal; how it was run: as §4
Rattus norvegicus [18] = assay: Antihyperalgesic effects in Sprague-Dawley rat SNL model assessed as duration of paw withdrawal at 100 mg/kg, ip after 2.5 hrs, ip; format: functional; conditions: route intraperitoneal; how it was run: as §4
Rattus norvegicus [19] = species: Rattus norvegicus; assay: Anti-dynamic allodynic effect in Sprague-Dawley rat CCI model assessed as latency to paw withdrawal after 0.5 hr; format: functional
How it was run: (§5)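 Rats with sciatic nerve chronic constriction injury (pentobarbital 65 mg/kg i.p. anaesthesia), baseline and day 9 testing, then drug per randomization table. After 10 min acclimatization, affected plantar surface stroked mildly with a cotton-bud; paw lift recorded. n = 4; retested 0.5-2.5 h post-dose.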

Rattus norvegicus [20] = species: Rattus norvegicus; assay: Anti-dynamic allodynic effect in Sprague-Dawley rat CCI model assessed as latency to paw withdrawal after 1 hr; format: functional; how it was run: as §5
Rattus norvegicus [21] = species: Rattus norvegicus; assay: Anti-dynamic allodynic effect in Sprague-Dawley rat CCI model assessed as latency to paw withdrawal after 1.5 hr; format: functional; how it was run: as §5
Rattus norvegicus [22] = species: Rattus norvegicus; assay: Anti-dynamic allodynic effect in Sprague-Dawley rat CCI model assessed as latency to paw withdrawal after 2 hr; format: functional; how it was run: as §5
Rattus norvegicus [23] = species: Rattus norvegicus; assay: Anti-dynamic allodynic effect in Sprague-Dawley rat CCI model assessed as latency to paw withdrawal after 2.5 hr; format: functional; how it was run: as §5
Rattus norvegicus [24] = assay: Anti-cold allodynia effect in Sprague-Dawley rat CCI model assessed as duration of paw withdrawal 100 mg/kg, ip after 1.5 hr; format: functional; conditions: route intraperitoneal
How it was run: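 CCI by sciatic nerve ligation under pentobarbital (65 mg/kg i.p.). Rats tested at baseline and 9 days post-surgery; those with allodynia dosed i.p. 100 mg/kg, vehicle 30% v/v PEG 400 in water. Acetone (100-200 µL) misted on midplantar affected paw; withdrawal duration recorded, three samples averaged, at least 3 min apart; n = 4.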

Rattus norvegicus [25] = assay: Anti-cold allodynia effect in Sprague-Dawley rat SNL model assessed as duration of paw withdrawal 100 mg/kg, ip after 1.5 hrs; format: functional; conditions: route intraperitoneal
How it was run: (§6)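 Left L5 spinal nerve ligation under pentobarbital (65 mg/kg i.p.). Allodynic rats dosed i.p. 100 mg/kg, vehicle 30% v/v PEG 400 in water. Acetone (100-200 µL) misted onto midplantar affected paw after 10 min acclimatization; paw withdrawal duration, mean of three samples at least 3 min apart; n = 4 rats.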

Rattus norvegicus [26] = assay: Anti-cold allodynia effect in Sprague-Dawley rat SNL model assessed as duration of paw withdrawal 100 mg/kg, ip after 2 hrs; format: functional; conditions: route intraperitoneal; how it was run: as §6

Row | Structure (SMILES) | Activity (Rattus norvegicus [3]) [s] | Activity (Rattus norvegicus [4]) [s] | Activity (Rattus norvegicus [5]) [s] | Activity (Rattus norvegicus [6]) [s] | Activity (Rattus norvegicus [7]) [s] | Activity (Rattus norvegicus [8]) [s] | Activity (Rattus norvegicus [9]) [s] | Activity (Rattus norvegicus [10]) [s] | Activity (Rattus norvegicus [11]) [s] | Activity (Rattus norvegicus [12]) [s] | Activity (Rattus norvegicus [13]) [s] | Activity (Rattus norvegicus [14]) [s] | Activity (Rattus norvegicus [15]) [s] | Activity (Rattus norvegicus [16]) [s] | Activity (Rattus norvegicus [17]) [s] | Activity (Rattus norvegicus [18]) [s] | Activity (Rattus norvegicus [19]) [s] | Activity (Rattus norvegicus [20]) [s] | Activity (Rattus norvegicus [21]) [s] | Activity (Rattus norvegicus [22]) [s] | further results
1 | CN(C)c1ccc(/C=N/NC(=O)NCCCC(=O)O)cc1 | 47.2 | 48.8 | 38.2 | 11.9 | 5.2 | 17.4 | 13.1 | 9.7 | 5.8 | 4.8 | 21.2 | 16.4 | 4.7 | 5.8 | 5.5 | 5.8 | 10.9 | 10.9 | 10.3 | 8.2 | Activity (Mus musculus [1]): inactive; inhibition in vivo at 100 mg/kg (Mus musculus [2]): 93%; Activity (Rattus norvegicus [23]): 8.4 s; Activity (Rattus norvegicus [24]): 14.4 s
2 | Nc1nnc(-c2cccc(Cl)c2Cl)c(N)n1 [LAMOTRIGINE] | 69.2 | 79 | 76.9 | 71.2 | 67.8 | 36.2 | 36.7 | 35.7 | 33.7 | 29.8 | 13.3 | 2.6 | 22.5 | 8.2 | 10.1 | 17.3 | 5.7 | 1.3 | 0.9 | 0.9 | Activity (Rattus norvegicus [25]): 21.8 s; Activity (Rattus norvegicus [26]): 17.3 s; Activity (Rattus norvegicus [23]): 1 s; Activity (Rattus norvegicus [24]): 32.4 s
3 | NCC1(CC(=O)O)CCCCC1 [GABAPENTIN] | 62.2 | 15.5 | 13.1 | 11 | 18.1 | 36.8 | 12.3 | 10.7 | 9.2 | 8.4 | 12.9 | 10.2 | 20.1 | 10.2 | 10 | 8.8 | 1.6 | 4.6 | 5.5 | 5.9 | Activity (Rattus norvegicus [25]): 7.8 s; Activity (Rattus norvegicus [26]): 7.6 s; Activity (Rattus norvegicus [23]): 6.6 s; Activity (Rattus norvegicus [24]): 9.3 s
